Measurements: ChEMBL document CHEMBL1139904, “2-hydroxy-N-arylbenzenesulfonamides as ATP-citrate lyase inhibitors” (Bioorg Med Chem Lett, 2007)

Key:
ATP-citrate synthase = biological target: T1, ATP-citrate synthase (Homo sapiens, UniProt P53396); assay: Inhibition of human recombinant ATP-citrate lyase
T1 sequence (P53396 whole entry): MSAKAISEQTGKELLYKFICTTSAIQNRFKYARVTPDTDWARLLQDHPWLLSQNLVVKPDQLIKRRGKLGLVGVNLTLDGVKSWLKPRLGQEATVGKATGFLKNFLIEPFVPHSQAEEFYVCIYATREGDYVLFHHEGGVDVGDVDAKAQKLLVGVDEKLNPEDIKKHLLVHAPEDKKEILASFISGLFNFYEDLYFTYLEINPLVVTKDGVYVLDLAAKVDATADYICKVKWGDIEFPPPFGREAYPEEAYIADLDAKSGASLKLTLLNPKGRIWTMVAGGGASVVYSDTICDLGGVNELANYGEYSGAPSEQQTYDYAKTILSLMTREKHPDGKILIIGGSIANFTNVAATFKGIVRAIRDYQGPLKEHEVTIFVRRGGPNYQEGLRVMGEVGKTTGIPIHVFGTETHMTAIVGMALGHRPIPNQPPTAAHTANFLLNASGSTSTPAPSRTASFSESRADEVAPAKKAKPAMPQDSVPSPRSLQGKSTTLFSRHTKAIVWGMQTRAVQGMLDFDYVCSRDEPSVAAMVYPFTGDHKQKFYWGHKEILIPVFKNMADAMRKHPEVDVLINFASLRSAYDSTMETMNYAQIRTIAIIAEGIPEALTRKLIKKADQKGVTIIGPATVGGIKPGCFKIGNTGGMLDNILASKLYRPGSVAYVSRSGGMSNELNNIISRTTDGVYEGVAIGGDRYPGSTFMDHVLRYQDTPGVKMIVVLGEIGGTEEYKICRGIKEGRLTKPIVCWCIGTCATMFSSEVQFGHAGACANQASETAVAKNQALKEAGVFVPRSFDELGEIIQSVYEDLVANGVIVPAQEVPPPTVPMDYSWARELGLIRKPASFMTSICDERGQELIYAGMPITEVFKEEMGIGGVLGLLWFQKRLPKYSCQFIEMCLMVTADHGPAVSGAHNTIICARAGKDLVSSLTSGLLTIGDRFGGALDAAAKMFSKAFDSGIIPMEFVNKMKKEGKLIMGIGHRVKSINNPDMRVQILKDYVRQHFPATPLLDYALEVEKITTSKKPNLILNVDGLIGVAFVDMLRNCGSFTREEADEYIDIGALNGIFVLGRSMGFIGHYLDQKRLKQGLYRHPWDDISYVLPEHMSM
Outline: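 Recombinant human ACL enzyme assay; values are at least two separate measurements.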

Mus musculus [1] = assay: Reduction of body weight gain in high-fat diet C57BL/6 mouse at 100 mg/kg after 29 days; assay type: functional; set-up: scale not given: the % may be the effect or the level left
Outline: (§1)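 Eight-week-old C57BL/6 mice (~30 g), five per group. High-fat diet (30% coconut oil, 45% sucrose) admixed with compound to give 10 or 100 mg/kg/day, versus high-fat and normal-chow controls, for 34 days. Food intake and body weight tracked; plasma lipids and fasting glucose assessed weekly. Lipid/glucose changes expressed as % reduction versus high-fat controls at day 29.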

Mus musculus [2] = assay: Increase in food consumption in normal fat diet C57BL/6 mouse at 10 mg/kg; assay type: functional
[3] = Tmax in mouse at 10 mg/kg, po; conditions: in vivo
Mus musculus [4] = assay: Reduction of cholesterol level in high-fat diet C57BL/6 mouse at 100 mg/kg; assay type: functional; set-up: scale not given: the % may be the effect or the level left; outline: as §1
Mus musculus [5] = assay: Reduction of fasting plasma glucose level in C57BL/6 mouse at 100 mg/kg; assay type: functional; set-up: scale not given: the % may be the effect or the level left; outline: as §1
Mus musculus [6] = assay: Reduction of cholesterol level in high-fat diet C57BL/6 mouse at 10 mg/kg; assay type: functional; set-up: scale not given: the % may be the effect or the level left; outline: as §1
HepG2 [7] = assay: Cytotoxicity against HepG2 cells upto 50 uM by Alamar blue assay; conditions: Homo sapiens
Mus musculus [8] = assay: Reduction of fat in high-fat diet C57BL/6 mouse at 10 mg/kg after 34 days; set-up: scale not given: the % may be the effect or the level left
Mus musculus [9] = assay: Reduction of triglycerides in high-fat diet C57BL/6 mouse at 10 mg/kg; assay type: functional; set-up: scale not given: the % may be the effect or the level left; outline: as §1
[10] = Cmax in mouse at 10 mg/kg, po; assay type: ADME, organism-based; set-up: dose 10 mg/kg, route oral; conditions: in vivo
Outline: (§2)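 Mice dosed at 10 mg/kg both iv and po; vehicle 10% ethanol, 45% water, 45% PEG-400. Standard PK parameters derived: oral bioavailability, half-life, Cmax (po), Tmax (po), total body clearance.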

Mus musculus [11] = assay: Increase in food consumption in high-fat diet C57BL/6 mouse at 10 mg/kg; assay type: functional; outline: as §1
[12] = Oral bioavailability in mouse at 10 mg/kg; assay type: ADME, organism-based; conditions: in vivo; outline: as §2
Mus musculus [13] = assay: Reduction of fasting plasma glucose level in C57BL/6 mouse at 10 mg/kg; assay type: functional; set-up: scale not given: the % may be the effect or the level left; outline: as §1
Acetyl-CoA carboxylase 2 = Acetyl-CoA carboxylase 2 (Homo sapiens, UniProt O00763); assay: Inhibition of human ACC2
HepG2 [14] = assay: Inhibition of total lipid synthesis HepG2 cells assessed as incorporation of [14C]total lipids after 6 hrs; assay type: functional, cell-based; conditions: Homo sapiens, HepG2, 6 h
Outline: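 HepG2 cells incubated 6 h after compound addition, with [14C]-alanine present for the final 4 h; label incorporation into total lipid measured.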

Acetyl-CoA carboxylase 1 = Acetyl-CoA carboxylase 1 (Homo sapiens, UniProt Q13085); assay: Inhibition of human ACC1
Mus musculus [15] = assay: Reduction of body weight gain in high-fat diet C57BL/6 mouse at 10 mg/kg after 29 days; assay type: functional; set-up: scale not given: the % may be the effect or the level left; outline: as §1
[16] = Half life in mouse at 10 mg/kg, iv and po; assay type: ADME, organism-based; set-up: dose 10 mg/kg, route oral; conditions: in vivo; outline: as §2
Mus musculus [17] = assay: Reduction of triglycerides in high-fat diet C57BL/6 mouse at 100 mg/kg; assay type: functional; set-up: scale not given: the % may be the effect or the level left; outline: as §1
Mus musculus [18] = assay: Reduction of fat in high-fat diet C57BL/6 mouse at 100 mg/kg after 34 days; set-up: scale not given: the % may be the effect or the level left

Chain of Acetyl-CoA carboxylase 2 (O00763 whole entry): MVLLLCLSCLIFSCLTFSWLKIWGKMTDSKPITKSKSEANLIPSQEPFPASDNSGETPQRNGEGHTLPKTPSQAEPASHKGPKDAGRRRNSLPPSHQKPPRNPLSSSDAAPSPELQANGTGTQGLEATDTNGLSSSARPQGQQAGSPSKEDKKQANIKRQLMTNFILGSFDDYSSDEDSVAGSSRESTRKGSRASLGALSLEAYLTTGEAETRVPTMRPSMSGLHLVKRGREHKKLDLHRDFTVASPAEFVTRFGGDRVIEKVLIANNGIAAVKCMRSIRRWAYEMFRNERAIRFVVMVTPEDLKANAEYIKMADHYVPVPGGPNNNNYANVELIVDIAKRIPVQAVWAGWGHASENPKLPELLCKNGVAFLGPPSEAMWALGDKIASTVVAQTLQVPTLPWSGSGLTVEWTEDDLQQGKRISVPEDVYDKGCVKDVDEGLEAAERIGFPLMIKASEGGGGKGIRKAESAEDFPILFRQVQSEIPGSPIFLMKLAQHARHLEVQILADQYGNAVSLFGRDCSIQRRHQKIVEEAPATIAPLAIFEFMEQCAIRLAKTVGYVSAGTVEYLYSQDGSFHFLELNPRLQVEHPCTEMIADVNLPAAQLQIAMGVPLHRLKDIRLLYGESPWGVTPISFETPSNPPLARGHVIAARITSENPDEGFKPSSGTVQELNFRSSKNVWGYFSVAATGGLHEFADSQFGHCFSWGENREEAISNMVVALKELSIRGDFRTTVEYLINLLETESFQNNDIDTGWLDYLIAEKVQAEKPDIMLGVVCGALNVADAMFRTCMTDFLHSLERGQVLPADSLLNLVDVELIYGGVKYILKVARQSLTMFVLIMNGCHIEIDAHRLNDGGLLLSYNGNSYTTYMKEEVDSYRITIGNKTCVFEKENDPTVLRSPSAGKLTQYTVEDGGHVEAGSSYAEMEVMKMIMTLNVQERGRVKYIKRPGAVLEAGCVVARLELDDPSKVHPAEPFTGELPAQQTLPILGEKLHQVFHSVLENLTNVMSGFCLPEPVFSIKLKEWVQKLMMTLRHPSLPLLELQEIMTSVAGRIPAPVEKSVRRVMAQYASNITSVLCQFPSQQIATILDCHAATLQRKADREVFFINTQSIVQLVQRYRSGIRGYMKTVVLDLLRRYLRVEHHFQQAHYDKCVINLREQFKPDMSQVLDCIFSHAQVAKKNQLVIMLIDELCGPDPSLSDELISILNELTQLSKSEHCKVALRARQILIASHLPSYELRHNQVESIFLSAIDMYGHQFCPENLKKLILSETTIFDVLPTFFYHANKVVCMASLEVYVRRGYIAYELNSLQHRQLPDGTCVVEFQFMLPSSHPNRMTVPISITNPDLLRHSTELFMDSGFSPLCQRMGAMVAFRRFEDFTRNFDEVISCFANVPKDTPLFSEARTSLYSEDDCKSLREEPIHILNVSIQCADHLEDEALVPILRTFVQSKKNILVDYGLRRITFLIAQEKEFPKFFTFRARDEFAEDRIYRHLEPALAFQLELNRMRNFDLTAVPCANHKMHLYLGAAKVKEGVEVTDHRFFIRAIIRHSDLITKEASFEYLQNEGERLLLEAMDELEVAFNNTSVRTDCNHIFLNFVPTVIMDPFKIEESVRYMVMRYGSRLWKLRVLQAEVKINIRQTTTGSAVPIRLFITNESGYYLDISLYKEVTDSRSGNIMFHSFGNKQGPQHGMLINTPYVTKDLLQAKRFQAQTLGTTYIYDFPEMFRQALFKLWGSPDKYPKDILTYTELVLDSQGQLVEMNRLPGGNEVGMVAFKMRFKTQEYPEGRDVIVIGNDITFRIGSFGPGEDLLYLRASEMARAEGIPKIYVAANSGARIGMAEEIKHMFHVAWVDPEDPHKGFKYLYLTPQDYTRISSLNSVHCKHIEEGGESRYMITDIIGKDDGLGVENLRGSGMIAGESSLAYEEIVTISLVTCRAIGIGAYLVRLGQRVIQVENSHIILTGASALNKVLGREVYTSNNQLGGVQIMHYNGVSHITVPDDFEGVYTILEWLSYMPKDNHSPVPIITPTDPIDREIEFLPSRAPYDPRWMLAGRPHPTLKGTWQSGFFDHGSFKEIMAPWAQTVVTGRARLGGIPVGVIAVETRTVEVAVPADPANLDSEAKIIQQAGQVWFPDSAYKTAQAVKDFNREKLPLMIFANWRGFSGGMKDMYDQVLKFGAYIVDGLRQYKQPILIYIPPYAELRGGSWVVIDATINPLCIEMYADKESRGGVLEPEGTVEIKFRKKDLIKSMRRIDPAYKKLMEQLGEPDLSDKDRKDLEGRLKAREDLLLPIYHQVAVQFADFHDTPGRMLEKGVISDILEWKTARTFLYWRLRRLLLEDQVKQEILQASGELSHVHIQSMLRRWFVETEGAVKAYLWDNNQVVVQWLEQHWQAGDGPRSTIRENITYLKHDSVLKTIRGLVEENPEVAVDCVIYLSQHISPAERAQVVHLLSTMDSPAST

`O=S(=O)(Nc1cc(F)cc(F)c1)c1cc(Cl)cc(Cl)c1O` showed an IC50 (ATP-citrate synthase) of 7.6 µM.

Work on `O=C(OC/C=C\c1ccccc1)c1ccccc1NS(=O)(=O)c1cc(Cl)cc(Cl)c1O` yielded an IC50 (ATP-citrate synthase) of 0.34 µM.

Molecule `O=S(=O)(Nc1cccc(Oc2ccccc2)c1)c1cc(Cl)cc(Cl)c1O` has an IC50 (ATP-citrate synthase) of 8.1 µM.

`CC(C)(C)c1ccc(C(C)(C)C)c(NS(=O)(=O)c2cc(Cl)cc(Cl)c2O)c1` showed an IC50 (ATP-citrate synthase) of 5.6 µM.

`CC(=O)N(C)c1ccc(NS(=O)(=O)c2cc(Cl)cc(Cl)c2O)cc1` showed an IC50 (ATP-citrate synthase) of 10.9 µM.

In the case of `CC1CCC(C(C)C)C(OC(=O)c2ccccc2NS(=O)(=O)c2cc(Cl)cc(Cl)c2O)C1` (stereo not drawn), the IC50 (ATP-citrate synthase) is reported as 0.37 µM.

For `CCCCCCc1ccc(NS(=O)(=O)c2cc(Cl)cc(Cl)c2O)cc1`, the IC50 (ATP-citrate synthase) was 6.9 µM.

Molecule `CC(C)(C)c1cc(NS(=O)(=O)c2cc(Cl)cc(Cl)c2O)cc(C(C)(C)C)c1` has an IC50 (ATP-citrate synthase) of 1.1 µM.

With `O=C(O)C[C@@](O)(C(=O)O)[C@H](O)C(=O)O` the IC50 (ATP-citrate synthase) was 0.15 µM.

For `O=S(=O)(Nc1c(-c2ccccc2)cc(-c2ccccc2)cc1-c1ccccc1)c1cc(Cl)cc(Cl)c1O`, the IC50 (ATP-citrate synthase) was 0.19 µM.

`O=S(=O)(Nc1cc(Cl)cc(Cl)c1)c1cc(Cl)cc(Cl)c1O` showed an IC50 (ATP-citrate synthase) of 2.3 µM.

For `COc1ccc(-c2ccccc2)cc1NS(=O)(=O)c1cc(Cl)cc(Cl)c1O`, the Activity (Mus musculus [1]) was 3%, the Activity (Mus musculus [2]) was 4 g/day and the Tmax [3] was 0.5 h. The Activity (Mus musculus [4]) was -19%, the Activity (Mus musculus [5]) was -32% and the Activity (Mus musculus [6]) was -9%. The Activity (HepG2 [7]) was “Not toxic”, the Activity (Mus musculus [8]) was 12.9% and the Activity (Mus musculus [9]) was -26%. It also gave a Cmax [10] of 13 µM, an Activity (Mus musculus [11]) of 3.2 g/day and a bioavailability [12] of 55%. For the same molecule, the Activity (Mus musculus [13]) was -48%, the IC50 (Acetyl-CoA carboxylase 2) was 12 µM and the IC50 (HepG2 [14]) was 8 µM. It also gave an IC50 (Acetyl-CoA carboxylase 1) of 6 µM, an Activity (Mus musculus [15]) of 7.2% and an IC50 (ATP-citrate synthase) of 0.13 µM. The half-life [16] was 2.1 h, the Activity (Mus musculus [17]) was -26% and the Activity (Mus musculus [18]) was 7.3%.

With `O=C(O)C[C@@](O)(C[C@H](O)CCCCCCc1ccc(Cl)cc1Cl)C(=O)O` the IC50 (ATP-citrate synthase) was 2.1 µM.
